The values below come from ChEMBL document CHEMBL3797062, “Diterpenes from the Trunk of Abies holophylla and Their Potential Neuroprotective and Anti-inflammatory Activities” (J Nat Prod, 2016).

Activity calls are given as the source filed them. The calls are words filed in the database; no cut-off is given here.

For one data set, the system named is BV-2. The data set can be described thus: Antiinflammatory activity in mouse BV2 cells assessed as inhibition of LPS-induced NO production after 24 hrs by Griess assay. It counts as functional, cell-based. The gist of the method:
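BV2 microglia seeded at 4 × 10^4 cells/well, given compound at various concentrations with LPS (100 ng/mL), incubated 24 h. Nitrite in the medium read with Griess reagent (0.1% N-1-naphthylethylenediamine dihydrochloride, 1% sulfanilamide in 5% phosphoric acid, equal volume of supernatant), absorbance at 570 nm after 10 min. Sodium nitrite standard curve. IC50 derived. L-NMMA positive control.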

In a further data set the test system is A549. The data set can be described thus: Cytotoxicity in human A549 cells by SRB assay. The format is functional, cell-based. (In general: The SRB assay estimates cell density from bound dye.)
A short description of data set [1]: Cytotoxicity in human SKOV3 cells by SRB assay. It counts as functional, cell-based. Conditions: SK-OV-3.
A further data set relates to SK-MEL-2. Briefly: Cytotoxicity in human SK-MEL-2 cells by SRB assay. The format is functional, cell-based.
Data set [2] can be described thus: Cytotoxicity in human HCT116 cells by SRB assay. The format is functional, cell-based. The note with it: HCT-116.
The subject of the next data set is C6. Briefly: Neuroprotective activity in rat C6 cells assessed as induction of NGF release at 20 uM after 24 hrs by ELISA. It counts as functional. The gist of the method: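 C6 glioma cells seeded at 1 × 10^5 cells/well. After 24 h, treated with compound at 20 μM in serum-free DMEM for a further 24 h. NGF secreted into the conditioned medium quantified by ELISA and expressed as % of untreated control (100%). 6-Shogaol positive control. Means ± SD of three independent experiments run in triplicate.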

Data set [3] in a line: Cytotoxicity in rat C6 cells assessed as cell viability at 20 uM after 24 hrs by MTT assay. Conditions: read-out: Activity. It counts as cell-based. The gist of the method: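 C6 glioma cells seeded at 1 × 10^5 cells/well. After 24 h, switched to serum-free DMEM with compound at 20 μM for a further 24 h. Viability by MTT, expressed as % of untreated control. Means ± SD of three independent experiments.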

Usually IC50 stands for the concentration needed to halve the response being measured. Read a high IC50 as weaker potency. With `CC(C)[C@]12O[C@H]1CC1=C(CC[C@H]3[C@](C)(C(=O)O)CCC[C@]13C)[C@H]2O`, the inhibition entry in the data set on BV-2 was “inactive”. For the same molecule, the concentration for half-maximal inhibition (IC50) (in the data set on A549; in data set [1]; in the data set on SK-MEL-2; in data set [2]) was more than 10 µM each time.

In the case of `CC(C)c1ccc2c(c1)[C@H](O)C[C@H]1C(C)(C)CCC[C@]21C`, the inhibition result in the data set on BV-2 was “inactive”. Besides, the concentration for half-maximal inhibition (IC50) (with A549; in data set [1]; in the data set on SK-MEL-2; in data set [2]) was more than 10 µM each time.

With `CC(C)(O)c1ccc2c(c1)CC[C@H]1[C@](C)(C(=O)O)CCC[C@]21C`, the Activity in the data set with C6 was determined as 152.9%. Besides, the viability at 24 h, 20 µM in data set [3] worked out at 94.3%. The inhibition entry in the data set with BV-2 was “inactive”. Also, the IC50 (with A549; in data set [1]; in the data set on SK-MEL-2; in data set [2]) was more than 10 µM in each case.

In the case of `CO[C@]12C(=O)C[C@@H]3[C@](C)(CCC[C@@]3(C)C(=O)O)[C@H]1CC[C@@]1(C(C)C)O[C@@H]21`, the inhibition entry with BV-2 was “inactive”. In addition, the IC50 (in the data set on A549; in data set [1]; in the data set with SK-MEL-2; in data set [2]) was more than 10 µM each time.

`CO[C@H]1C(=O)C2=C[C@@](O)(C(C)C)CC[C@@H]2[C@@]2(C)CCC[C@@](C)(C(=O)O)[C@H]12`: the Activity in the data set on C6 is reported as 170.2%. Also, the viability at 24 h, 20 µM in data set [3] was 96.2%. In addition, the inhibition entry in the data set with BV-2 is “inactive”. The IC50 (in the data set with A549; in data set [1]; in the data set with SK-MEL-2; in data set [2]) was more than 10 µM in each case.

Consider `CC(=O)OC[C@]1(C)CCC[C@]2(C)c3ccc(C(C)(C)O)cc3CC[C@@H]12`, for which, in the data set on C6, the Activity came out at 171.3%. Further, the viability at 24 h, 20 µM in data set [3] amounted to 85.5%. Besides, the inhibition entry in the data set on BV-2 is “inactive”. Besides, the IC50 (in the data set with A549; in data set [1]; with SK-MEL-2; in data set [2]) was more than 10 µM in each case.

On to `CC(C)[C@@]12C=C3[C@H](O)C[C@H]4[C@](C)(C(=O)O)CCC[C@]4(C)[C@]3(CC1)OO2`, for which the Activity in the data set on C6 was determined as 154.3%. Further, the viability at 24 h, 20 µM in data set [3] stood at 127%. For the same molecule, in the data set on BV-2, the inhibition result is “inactive”. The IC50 (in the data set on A549; in data set [1]; in the data set on SK-MEL-2; in data set [2]) was more than 10 µM throughout.

In the case of `CC(C)[C@]12O[C@H]1C[C@@H]1[C@@]3(C)CCC[C@@](C)(C(=O)O)[C@@H]3CC[C@@]1(O)[C@H]2O`, in the data set with BV-2, the inhibition result was “inactive”. Moreover, the IC50 (in the data set on A549; in data set [1]; in the data set with SK-MEL-2; in data set [2]) was more than 10 µM in each case.

Consider `COc1cc([C@@H]2c3cc4c(cc3[C@@H](O[C@@H]3O[C@@H]5CO[C@@H](C)O[C@H]5[C@H](O)[C@H]3O)[C@H]3COC(=O)[C@H]23)OCO4)cc(OC)c1O` [ETOPOSIDE], for which the IC50 is 1.4 µM in the data set on A549, 2.6 µM in data set [1], 1.5 µM with SK-MEL-2 and 1 µM in data set [2].

In the case of `CC(C)C1=C[C@@]23CC[C@@H]4[C@](C)(CCC[C@@]4(C)C(=O)O)[C@H]2C[C@@H]1OO3`, the Activity in the data set on C6 was found to be 153%. The viability at 24 h, 20 µM in data set [3] worked out at 102%. The inhibition result with BV-2 was “inactive”. In addition, the concentration for half-maximal inhibition (IC50) (with A549; in data set [1]; in the data set on SK-MEL-2; in data set [2]) was more than 10 µM throughout.

For the molecule `CO[C@@]1(C(C)C)C=C2C(=O)C[C@@H]3[C@](C)(CCC[C@@]3(C)C(=O)O)[C@H]2CC1`, in the data set on BV-2, the inhibition result is “inactive”. Also, the half-inhibitory concentration (IC50) (in the data set on A549; in data set [1]; in the data set with SK-MEL-2; in data set [2]) was more than 10 µM in each case.

In the case of `CC(C)[C@@]12CC[C@@H]3[C@@]4(C)CCC[C@@](C)(C(=O)O)[C@@H]4CC(=O)[C@]3(O)[C@@H]1O2`, the Activity in the data set with C6 was 155%. For the same molecule, in data set [3], the viability at 24 h, 20 µM came out at 91.4%. For the same molecule, the inhibition result in the data set on BV-2 was “inactive”. Moreover, the 50% inhibitory concentration (IC50) (with A549; in data set [1]; in the data set with SK-MEL-2; in data set [2]) was more than 10 µM in each case.

For `CC(C)(O)[C@]12O[C@H]1C[C@@H]1[C@@]3(C)CCC[C@@](C)(C(=O)O)[C@@H]3CC[C@@]1(O)[C@H]2O`, the inhibition result in the data set on BV-2 was “inactive”. The half-maximal inhibitory concentration (IC50) (in the data set on A549; in data set [1]; in the data set on SK-MEL-2; in data set [2]) was more than 10 µM throughout.

`CC(C)c1ccc2c(c1)[C@@H](O)C[C@H]1[C@](C)(C(=O)O)CCC[C@]21C`: the Activity with C6 is reported as 165.1%. Moreover, the viability at 24 h, 20 µM in data set [3] stood at 96.2%. Also, in the data set on BV-2, the inhibition entry was “inactive”. Besides, the half-inhibitory concentration (IC50) (in the data set with A549; in data set [1]; in the data set on SK-MEL-2; in data set [2]) was more than 10 µM in each case.

Take `CC(C)c1ccc2c(c1)[C@H](O)C[C@H]1[C@](C)(COC(=O)CCC(=O)O)CCC[C@]21C` [ABIESADINE F]: the Activity with C6 worked out at 142.2%. For the same molecule, the viability at 24 h, 20 µM in data set [3] is 98.2%. In the data set with BV-2, the inhibition result was “inactive”. For the same molecule, the 50% inhibitory concentration (IC50) (in the data set with A549; in data set [1]; with SK-MEL-2; in data set [2]) was more than 10 µM each time.

For the molecule `CC(C)c1ccc2c(c1)[C@H](O)C[C@H]1[C@](C)(C(=O)O)CCC[C@]21C`, the Activity in the data set with C6 was 204.3%. The viability at 24 h, 20 µM in data set [3] was 101%. Also, the inhibition entry in the data set with BV-2 was “inactive”. For the same molecule, the IC50 (in the data set on A549; in data set [1]; with SK-MEL-2; in data set [2]) was more than 10 µM each time.

Consider `CC(C)(O)[C@]12O[C@H]1C[C@H]1C(=CC[C@@H]3[C@]1(C)CCC[C@@]3(C)C(=O)O)[C@H]2O`, for which, in the data set on C6, the Activity is 158.6%. In data set [3], the viability at 24 h, 20 µM stood at 92.5%. Also, the inhibition entry in the data set with BV-2 was “inactive”. For the same molecule, the half-inhibitory concentration (IC50) (in the data set with A549; in data set [1]; in the data set with SK-MEL-2; in data set [2]) was more than 10 µM in each case.

As for `CC(C)c1ccc2c(c1)CC[C@H]1[C@](C)(C(=O)O)CCC[C@]21C` [DEHYDROABIETIC ACID], in the data set with C6, the Activity came to 170.2%. In addition, the viability at 24 h, 20 µM in data set [3] worked out at 92.3%. The inhibition result in the data set with BV-2 was “inactive”. Also, the concentration for half-maximal inhibition (IC50) (in the data set with A549; in data set [1]; in the data set with SK-MEL-2; in data set [2]) was more than 10 µM each time.

In the case of `CC(C)[C@]12O[C@H]1C[C@H]1C(=CC[C@@H]3[C@]1(C)CCC[C@@]3(C)C(=O)O)[C@H]2O`, in the data set on C6, the Activity stood at 193.9%. In data set [3], the viability at 24 h, 20 µM was determined as 73.1%. Besides, in the data set with BV-2, the inhibition entry is “inactive”. Further, the IC50 (in the data set on A549; in data set [1]; with SK-MEL-2; in data set [2]) was more than 10 µM each time.

As to `CC(C)(O)[C@]12O[C@H]1C[C@@H]1[C@@]3(C)CCC[C@@](C)(C(=O)O)[C@@H]3CC[C@@]13O[C@H]32`, the inhibition result in the data set on BV-2 was “inactive”. Further, the half-maximal inhibitory concentration (IC50) (with A549; in data set [1]; with SK-MEL-2; in data set [2]) was more than 10 µM in each case.

With `CO[C@@]1(C(C)C)C=C2[C@H](O)C[C@@H]3[C@](C)(CCC[C@@]3(C)C(=O)O)[C@H]2CC1`, the Activity in the data set with C6 worked out at 169.4%. In addition, in data set [3], the viability at 24 h, 20 µM stood at 78.1%. Also, the inhibition entry in the data set on BV-2 is “inactive”. For the same molecule, the half-inhibitory concentration (IC50) (with A549; in data set [1]; with SK-MEL-2; in data set [2]) was more than 10 µM in each case.

In the case of `CC(C)c1ccc2c(c1)[C@H](O)C[C@H]1[C@](C)(CO)CCC[C@]21C`, the Activity with C6 worked out at 177.1%. Moreover, the viability at 24 h, 20 µM in data set [3] came out at 89.3%. For the same molecule, the inhibition entry with BV-2 was “inactive”. Besides, the half-maximal inhibitory concentration (IC50) (in the data set on A549; in data set [1]; with SK-MEL-2; in data set [2]) was more than 10 µM each time.

Regarding `CC(C)(O)c1ccc2c(c1)C(=O)C[C@H]1[C@](C)(C(=O)O)CCC[C@]21C`, the Activity with C6 worked out at 161.7%. Further, the viability at 24 h, 20 µM in data set [3] is 94.6%. Further, the inhibition entry in the data set on BV-2 was “inactive”. Moreover, the IC50 (with A549; in data set [1]; in the data set on SK-MEL-2; in data set [2]) was more than 10 µM in each case.

As to `CC(C)[C@]12C=C3[C@H](O)C[C@H]4[C@](C)(C(=O)O)CCC[C@]4(C)[C@@]3(CC1)OO2`, in the data set with BV-2, the inhibition entry was “inactive”. In addition, the IC50 (in the data set on A549; in data set [1]; in the data set on SK-MEL-2; in data set [2]) was more than 10 µM in each case.
